Experimental data reported in the array DNA melting data of Ke et al. (doi:10.1101/2024.01.08.574731).

What was measured:
[1] = folding enthalpy; higher = less favourable; fluorescence melt of hairpins on a sequencing array, two-state fit; details: sodium 0.088 M
In short: (§1)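 With Cy3 and quencher oligos annealed, library hairpins on a sequenced MiSeq flow cell were imaged for Cy3 fluorescence in 50 mM Na-HEPES pH 8.0, 25 mM NaCl, in 2.5 °C steps up to 60 °C. Melting temperature and folding enthalpy were derived from bootstrapped two-state fits of signals normalised to pre-quench Cy3 and to control constructs. Four replicates were combined by inverse variance, with fitted temperatures raised by 9.35 °C to match UV melts.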

[2] = melting temperature; fluorescence melt of hairpins on a sequencing array, two-state fit, raised by 9.35 °C to match UV melts; details: sodium 0.088 M
In short: as §1

Sequence	folding enthalpy [1] [kcal/mol]	Tm [2] [°C]
GCGTGTGACGC ((((...))))	-23.8	53.4
GCGTGTGGAAACATGCGC (((..((....))..)))	-35.2	60.9
GCGTGTGTACGC ((((....))))	-25.7	53.3
GCGTGTTCGAAAGAACGC (((..(((....))))))	-14.7	50.5
GCGTTACGAAAGTACCGC (((.(((....))).)))	-31.3	53.7
GCGTTACGAAAGTACGC (((.(((....))))))	-32.2	61.1
GCGTTACGAAAGTAGCGC (((.(((....))).)))	-39.7	64.4
GCGTTACGAAAGTATCGC (((.(((....))).)))	-47.6	55.2
GCGTTATACGC ((((...))))	-20.4	61.3
GCGTTATCACGC ((((....))))	-22.5	50.6
GCGTTATGACGC ((((....))))	-25	56.2
GCGTTCAACGC ((((...))))	-23.1	56.8
GCGTTCATACGC ((((....))))	-21.7	54.7
GCGTTCCTACGC ((((....))))	-25.2	57.9
GCGTTCGAAAGAAACGC ((((((....))).)))	-35.3	56.1
GCGTTCGAAAGAAATCGC ((((((....)))..)))	-25	35.2
GCGTTCGAAAGAACACGC ((((((....)))..)))	-22.1	50.5
GCGTTCGAAAGAATCCGC ((((((....)))..)))	-22	35.3
GCGTTCGAAAGAATCGC ((((((....))).)))	-33.5	50.2
GCGTTCGGAAACGAATGC ((.((((....)))).))	-42.1	58.7
GCGTTCGGAAACGAGCGC (((.(((....))).)))	-33.6	66
GCGTTCTGACGC ((((....))))	-25.1	55.3
GCGTTGCCACGC ((((....))))	-14.3	53.8

Sequence	folding enthalpy [1] [kcal/mol]	Tm [2] [°C]
GCGTTGCGAAAGCAAAGC ((.((((....)))).))	-30.4	66
GCGTTGCGAAAGCATTGC ((..(((....)))..))	-17.7	43.5
GCGTTGCGAAAGCCATGC ((.(.((....)).).))	-25.4	40.2
GCGTTGCGAAAGCGATGC ((.(.((....)).).))	-21.9	57.6
GCGTTGCGAAAGCGTCGC (((..((....))..)))	-20.8	63.6
GCGTTGCGAAAGCTCCGC (((..((....))..)))	-17.9	54.6
GCGTTGGAACGC ((((....))))	-16.5	52.4
GCGTTGGACGC ((((...))))	-19.5	52.7
GCGTTGGGAAACCAGCGC (((.(((....))).)))	-45.2	58.3
GCGTTGGGAAACCGACGC ((((.((....)).))))	-40.3	64
GCGTTGTTACGC ((((....))))	-23.2	54.3
GCGTTTAACGC ((((...))))	-21.4	56.6
GCGTTTACGAAAGTACGC (((..(((....))))))	-24.4	47.9
GCGTTTGGAAACAAATGC ((.((((....)))).))	-47.9	51.7
GCGTTTGGAAACAGACGC ((((.((....)).))))	-39.4	52.7
GCTAAAGGAAACTTTGGC ((.((((....)))).))	-30.4	41.1
GCTAACACGAAAGTGAGC (((..(((....))))))	-20.2	39.4
GCTAACGAAAGTTAAGC ((((((....))).)))	-27.1	46.2
GCTAACGAAAGTTACAGC ((((((....)))..)))	-18.3	35.1
GCTAACGAAAGTTCGAGC ((((((....)))..)))	-14.9	32.5
GCTAACGAAAGTTGGAGC ((((((....)))..)))	-19.9	33.1
GCTAACGGAAACGTTAGC (((((((....)))))))	-47.9	66.2
GCTAAGCCGAAAGGCAGC (((..(((....))))))	-18.6	50
